The results in this text go back to the array DNA melting data of Ke et al. (doi:10.1101/2024.01.08.574731).

Data set [1] can be described thus: melting temperature; fluorescence melt of hairpins on a sequencing array, two-state fit, raised by 9.35 °C to match UV melts. The settings on record: sodium 0.088 M. In outline: (§1)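 Folding enthalpy and melting temperature were estimated with bootstrapped two-state fits and combined across four replicates by inverse-variance weighting, with fitted temperatures raised by 9.35 °C to match UV melts. The data were Cy3 fluorescence of library hairpins, with annealed Cy3 and quencher oligos, on a sequenced MiSeq flow cell in 50 mM Na-HEPES pH 8.0, 25 mM NaCl, imaged in 2.5 °C steps up to 60 °C and normalised to pre-quench Cy3 and control constructs.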

Data set [2] can be described thus: folding enthalpy; higher = less favourable; fluorescence melt of hairpins on a sequencing array, two-state fit. The settings on record: sodium 0.088 M. An outline of the steps:
as §1

Consider GACATCGGAAACGATGCC (.(((((....))))).), for which, in data set [1], the Tm came out at 44.9 °C. The folding enthalpy in data set [2] was -12.5 kcal/mol.

Regarding GACATGCGAAAGCAGTC (((.(((....)))))), in data set [1], the Tm amounted to 51.9 °C. Also, the folding enthalpy in data set [2] is -16.9 kcal/mol.

For GACATGGGAAACCATATC ((.((((....)))).)), the Tm in data set [1] was 28 °C. In data set [2], the folding enthalpy was -14 kcal/mol.

On to GACATTGAAAAATGTC ((((((....)))))), for which, in data set [1], the Tm worked out at 50.3 °C. Further, the folding enthalpy in data set [2] was -31.1 kcal/mol.

As for GACATTGGAAACAATGCC (.(((((....))))).), the Tm in data set [1] came to 38.1 °C. Further, the folding enthalpy in data set [2] is -21.5 kcal/mol.

In the case of GACCAACGAAAGTTCGTC (((.(((....))).))), the Tm in data set [1] came to 34.9 °C. Also, the folding enthalpy in data set [2] was -24.4 kcal/mol.

As for GACCAACGAAAGTTTGTC (((.(((....))).))), the Tm in data set [1] is 41.7 °C. Besides, in data set [2], the folding enthalpy is -26.9 kcal/mol.

On to GACCACACGAAAGTGGTC (((..(((....)))))), for which the Tm in data set [1] was determined as 57 °C. The folding enthalpy in data set [2] is -30.9 kcal/mol.

GACCACCGAAAGGTAGTC (((.(((....))).))): the Tm in data set [1] is 47 °C. Further, in data set [2], the folding enthalpy was -31.6 kcal/mol.

GACCACGAAAGTGAAGTC ((((((....)))..))): the Tm in data set [1] was 40.2 °C. In data set [2], the folding enthalpy is -21.7 kcal/mol.

For the sequence GACCACGAAAGTGCGGTC ((((((....)))..))), the Tm in data set [1] stood at 43.2 °C. The folding enthalpy in data set [2] was -19.3 kcal/mol.

Consider GACCACGAAAGTGGAGTC ((((((....)))..))), for which the Tm in data set [1] is 38.4 °C. Further, the folding enthalpy in data set [2] was -11.5 kcal/mol.

For the sequence GACCACGAAAGTGGCGTC ((((((....)))..))), the Tm in data set [1] was 45.6 °C. Besides, the folding enthalpy in data set [2] was -12.5 kcal/mol.

As to GACCACGCGAAAGCGGTC (((..(((....)))))), the Tm in data set [1] is 47.3 °C. Moreover, the folding enthalpy in data set [2] is -13.2 kcal/mol.

Take GACCAGGGAAACCCGGTC ((((.((....)).)))): the Tm in data set [1] turned out to be 50.1 °C. In addition, the folding enthalpy in data set [2] is -37.7 kcal/mol.

In the case of GACCAGGGAAACTTGGTC (((((.(....).))))), in data set [1], the Tm came out at 47.8 °C. For the same sequence, the folding enthalpy in data set [2] is -37.8 kcal/mol.

In the case of GACCATCCGAAAGGAGTC (((..(((....)))))), the Tm in data set [1] amounted to 26.4 °C. Besides, the folding enthalpy in data set [2] was -14.4 kcal/mol.

Take GACCATGGAAACATGATC ((.((((....)))).)): the Tm in data set [1] was found to be 35.4 °C. Also, the folding enthalpy in data set [2] was -23.2 kcal/mol.

With GACCCAGGAAACTAGGTC ((((.((....)).)))), in data set [1], the Tm is 36 °C. Further, the folding enthalpy in data set [2] was -26.7 kcal/mol.

In the case of GACCCCGAAAGGGTCGTC ((((((....)))..))), the Tm in data set [1] turned out to be 58.2 °C. Besides, the folding enthalpy in data set [2] was -24.6 kcal/mol.

Consider GACCCCGGAAACAGGGTC (((((.(....).))))), for which the Tm in data set [1] was found to be 48.8 °C. Also, the folding enthalpy in data set [2] is -29.5 kcal/mol.

In the case of GACCCCGGAAACGGGATC ((.((((....)))).)), the Tm in data set [1] was 45.8 °C. In addition, the folding enthalpy in data set [2] is -16.3 kcal/mol.

Consider GACCCGCGAAAGCGAGTC (((.(((....))).))), for which, in data set [1], the Tm is 55.7 °C. In addition, the folding enthalpy in data set [2] was -26.7 kcal/mol.

Turning to GACCCTGGAAACAGAGTC (((.(((....))).))), in data set [1], the Tm came out at 36.6 °C. Also, the folding enthalpy in data set [2] is -29.5 kcal/mol.

As for GACCGACCGAAAGGTGTC (((..(((....)))))), the Tm in data set [1] came out at 35.9 °C. Moreover, in data set [2], the folding enthalpy was -15.8 kcal/mol.

For the sequence GACCGACGAAAGTCCGTC (((.(((....))).))), the Tm in data set [1] is 43.1 °C. The folding enthalpy in data set [2] was -23.9 kcal/mol.

Take GACCGAGGAAACTCGACC (..((((....))))..): the Tm in data set [1] is 26.6 °C. For the same sequence, the folding enthalpy in data set [2] is -14.3 kcal/mol.

For the sequence GACCGAGGAAACTTGGTC ((((.((....)).)))), the Tm in data set [1] came to 50.1 °C. The folding enthalpy in data set [2] is -32.5 kcal/mol.

Consider GACCGCGAAAGCGAGTC ((((((....))).))), for which, in data set [1], the Tm is 64.1 °C. The folding enthalpy in data set [2] is -20 kcal/mol.

As to GACCGCGAAAGCGATGTC ((((((....)))..))), in data set [1], the Tm is 44.3 °C. The folding enthalpy in data set [2] is -14.9 kcal/mol.

Regarding GACCGCGAAAGCGCTGTC ((((((....)))..))), the Tm in data set [1] amounted to 39 °C. Also, the folding enthalpy in data set [2] is -14.3 kcal/mol.

As for GACCGGGGAAACCCGGCC (.(((((....))))).), the Tm in data set [1] stood at 50.4 °C. In addition, in data set [2], the folding enthalpy was -11.2 kcal/mol.

As for GACCTACCGAAAGGTGTC (((..(((....)))))), the Tm in data set [1] was determined as 30.8 °C. Moreover, the folding enthalpy in data set [2] is -18 kcal/mol.

As for GACCTACGAAAGTAGTC (((.(((....)))))), the Tm in data set [1] was 42.1 °C. Moreover, the folding enthalpy in data set [2] was -17.3 kcal/mol.

Regarding GACCTAGAAATAGGTC ((((((....)))))), the Tm in data set [1] was 51.3 °C. Further, in data set [2], the folding enthalpy was -35.6 kcal/mol.

Consider GACCTCGGAAACGAAGTC (((.(((....))).))), for which the Tm in data set [1] stood at 34.7 °C. In addition, the folding enthalpy in data set [2] was -24.9 kcal/mol.

Regarding GACCTCGGAAACGAGACC (..((((....))))..), the Tm in data set [1] was 26.1 °C. For the same sequence, the folding enthalpy in data set [2] is -11.8 kcal/mol.

As to GACCTCGGAAACGAGATC ((.((((....)))).)), in data set [1], the Tm was 40.5 °C. Besides, the folding enthalpy in data set [2] was -20.3 kcal/mol.

With GACCTGGGAAACCAGATC ((.((((....)))).)), the Tm in data set [1] worked out at 36.1 °C. Besides, the folding enthalpy in data set [2] is -22.5 kcal/mol.

In the case of GACCTGGGAAACTAGGTC (((((.(....).))))), the Tm in data set [1] is 50.1 °C. For the same sequence, in data set [2], the folding enthalpy is -42.5 kcal/mol.

As to GACCTTCCGAAAGGAGTC (((..(((....)))))), in data set [1], the Tm was determined as 26.4 °C. Further, the folding enthalpy in data set [2] was -11.8 kcal/mol.

GACCTTGGAAACGAGGTC (((((.(....).))))): the Tm in data set [1] turned out to be 50.9 °C. Besides, in data set [2], the folding enthalpy is -38.9 kcal/mol.

Consider GACGAACGAAAGTTGTC (((.(((....)))))), for which the Tm in data set [1] turned out to be 44.9 °C. The folding enthalpy in data set [2] is -25.8 kcal/mol.

Consider GACGAAGAAATTCGTC ((((((....)))))), for which, in data set [1], the Tm stood at 53.8 °C. In addition, the folding enthalpy in data set [2] was -34.1 kcal/mol.

As to GACGAAGGAAACTTCATC ((.((((....)))).)), the Tm in data set [1] was 26.9 °C. Further, the folding enthalpy in data set [2] was -14.7 kcal/mol.

Consider GACGAAGGAAACTTCGCC (.(((((....))))).), for which the Tm in data set [1] is 43.7 °C. The folding enthalpy in data set [2] is -16.8 kcal/mol.

For GACGAAGGAAACTTCGTC (((((((....))))))), the Tm in data set [1] is 63.5 °C. The folding enthalpy in data set [2] was -43.9 kcal/mol.

As to GACGACACGAAAGTGGTC (((..(((....)))))), in data set [1], the Tm came out at 41.2 °C. For the same sequence, the folding enthalpy in data set [2] is -15.3 kcal/mol.

With GACGACCGAAAGGTAGTC (((.(((....))).))), in data set [1], the Tm was 57.7 °C. Besides, in data set [2], the folding enthalpy was -38.6 kcal/mol.

As to GACGACCGAAAGGTGTC (((.(((....)))))), the Tm in data set [1] came to 52.2 °C. Besides, the folding enthalpy in data set [2] was -26.5 kcal/mol.

On to GACGACGAAAGTCAGTC ((((((....))).))), for which the Tm in data set [1] is 54.1 °C. Further, the folding enthalpy in data set [2] is -24.9 kcal/mol.

With GACGACGAAAGTCCGGTC ((((((....)))..))), the Tm in data set [1] turned out to be 39.3 °C. For the same sequence, in data set [2], the folding enthalpy was -18 kcal/mol.

As for GACGACGAAAGTCTTGTC ((((((....)))..))), the Tm in data set [1] was determined as 40.3 °C. The folding enthalpy in data set [2] was -16.2 kcal/mol.

GACGACGCGAAAGCGGTC (((..(((....)))))): in data set [1], the Tm is 47 °C. In addition, the folding enthalpy in data set [2] is -11.5 kcal/mol.

For GACGAGGCGAAAGCCGTC (((..(((....)))))), the Tm in data set [1] came to 51.5 °C. Besides, the folding enthalpy in data set [2] is -8.76 kcal/mol.
